Tests used:
[1] = Antagonist activity at mouse GPCR by double antibody sandwich ELISA
In short: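 Double-antibody sandwich ELISA measuring mouse GPCR content, with a GPCR standard. Sample was mixed with diluted standard (37 ℃, 10 min), added to antibody-coated wells, then HRP conjugate was added (37 ℃, 30 min), followed by chromogens A and B and stop solution. OD450 was read within 5 min. Tested at 10 ng/L, 1 ng/mL, 0.1 μg/mL and 10 μg/mL, 30% DMSO in well. Percent inhibition versus no-inhibitor control (100%) from three independent experiments; IC50 from absorbance.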

Mus musculus = species: Mus musculus; experiment: Antagonist activity at mouse GPCR at 10 ng/L by double antibody sandwich ELISA relative to control

Q: For `C=C1[C@H]2C[C@@]3([C@@H]1O)[C@@H](C[C@@H]2O)[C@@]12[C@@H]4[C@@H]3C[C@@H]1[C@@](C)(CC[C@@H]2O)CN4CC`, which IC50 [1] is on record?
A: > 10 nM

Q: And the inhibition (Mus musculus)?
A: 39.4%

Q: Which IC50 [1] does the source give for `C=C1[C@H]2C[C@@]3([C@@H]1OC(=O)CCC)[C@@H](CC2=O)[C@@]12[C@@H]4[C@@H]3C[C@@H]1[C@@](C)(CC[C@@H]2O)CN4CC` here?
A: 8.68 nM

Q: What about the inhibition (Mus musculus) of the same compound?
A: 49.8%

Q: For `C=C1[C@H]2C[C@@]3([C@@H]1OC(=O)/C=C/c1ccccc1)[C@@H](CC2=O)[C@@]12[C@@H]4[C@@H]3C[C@@H]1[C@@](C)(CC[C@@H]2O)CN4CC`, which IC50 [1] is on record?
A: 0.29 nM

Q: What about the inhibition (Mus musculus) of the same compound?
A: 57.1%

Q: What does the source list for `C=C1[C@H]2C[C@@]3([C@@H]1O)[C@@H](C/C2=N/O)[C@@]12[C@@H]4[C@@H]3C[C@@H]1[C@@](C)(CC[C@@H]2O)CN4CC`?
A: IC50 [1]: 0.55 nM; inhibition (Mus musculus): 73.3%

Q: Which IC50 [1] does the source give for `C=C1[C@H]2C[C@@]3([C@@H]1OC(=O)CCC)[C@@H](CC2=O)[C@@]12[C@@H](OC(=O)CCC)CC[C@@]4(C)CN(CC)[C@H]1[C@@H]3C[C@H]42` here?
A: 0.14 nM

Q: And the inhibition (Mus musculus)?
A: 77.4%

Q: Which IC50 [1] does the source give for `C=C1[C@H]2C[C@@]3([C@@H]1S)[C@@H](CC2=S)[C@@]12[C@@H]4[C@@H]3C[C@@H]1[C@@](C)(CC[C@@H]2S)CN4CC` here?
A: > 10 nM

Q: And the inhibition (Mus musculus)?
A: 39.3%

Q: Which results are given for `C=C1[C@H]2C[C@@]3([C@@H]1OC(=O)CC)[C@@H](C/C2=N/OC(=O)CC)[C@@]12[C@@H](OC(=O)CC)CC[C@@]4(C)CN(CC)[C@H]1[C@@H]3C[C@H]42`?
A: IC50 [1]: > 10 nM; inhibition (Mus musculus): 36.4%

Q: For `C=C1[C@H]2C[C@@]3([C@@H]1OC(=O)COCC)[C@@H](CC2=O)[C@@]12[C@@H](OC(=O)COCC)CC[C@@]4(C)CN(CC)[C@H]1[C@@H]3C[C@H]42`, which IC50 [1] is on record?
A: 5.91 nM

Q: And the inhibition (Mus musculus)?
A: 55%

Q: What does the source list for `C=C1C(=O)[C@]23C[C@H]1C(=O)C[C@H]2[C@@]12[C@@H]4[C@@H]3C[C@@H]1[C@@](C)(CC[C@@H]2O)CN4CC`?
A: IC50 [1]: 9.99 nM; inhibition (Mus musculus): 54.6%

Q: With `C=C1[C@H]2C[C@@]3([C@@H]1O)[C@@H](C[C@H]2O)[C@@]12[C@@H]4[C@@H]3C[C@@H]1[C@@](C)(CC[C@@H]2O)CN4CC` as the compound, how does the IC50 [1] read?
A: > 10 nM

Q: What about the inhibition (Mus musculus) of the same compound?
A: 46.3%

Q: For `C=C1[C@H]2C[C@@]3([C@@H]1OC(=O)CC)[C@@H](C/C2=N/OC(=O)CC)[C@@]12[C@@H]4[C@@H]3C[C@@H]1[C@@](C)(CC[C@@H]2O)CN4CC`, which IC50 [1] is on record?
A: 3.65 nM

Q: What about the inhibition (Mus musculus) of the same compound?
A: 50.3%

Q: Which results are given for `C=C1C(=O)[C@]23C[C@H]1C(=O)C[C@H]2[C@@]12C(=O)CC[C@@]4(C)CN(CC)[C@H]1[C@@H]3C[C@H]42`?
A: IC50 [1]: > 10 nM; inhibition (Mus musculus): 34.6%

Q: For `C=C1[C@H]2C[C@@]3([C@@H]1OC(=O)COC)[C@@H](CC2=O)[C@@]12[C@@H](OC(=O)COC)CC[C@@]4(C)CN(CC)[C@H]1[C@@H]3C[C@H]42`, which IC50 [1] is on record?
A: 0.08 nM

Q: What about the inhibition (Mus musculus) of the same compound?
A: 85.3%

Q: Which IC50 [1] does the source give for `CCN1C[C@]2(C)CC[C@H](O)[C@]34[C@@H]1[C@H](C[C@H]23)[C@@]12C[C@@H](C(=O)C[C@H]14)C(CO)(OC(=O)c1cccc(Cl)c1)[C@H]2O` (stereo not given in full) here?
A: 0.23 nM

Q: What about the inhibition (Mus musculus) of the same compound?
A: 68.7%

Q: For `C=C1[C@H]2C[C@@]3([C@@H]1OC(=O)CC)[C@@H](CC2=O)[C@@]12[C@@H](OC(=O)CC)CC[C@@]4(C)CN(CC)[C@H]1[C@@H]3C[C@H]42`, which IC50 [1] is on record?
A: 0.59 nM

Q: And the inhibition (Mus musculus)?
A: 65.9%

Q: What does the source list for `C=C1[C@H]2C[C@@]3([C@@H]1OC(C)=O)[C@@H](CC2=O)[C@@]12[C@@H](OC(C)=O)CC[C@@]4(C)CN(CC)[C@H]1[C@@H]3C[C@H]42`?
A: IC50 [1]: 0.51 nM; inhibition (Mus musculus): 65.2%

Q: Which IC50 [1] does the source give for `C=C1[C@H]2C[C@@]3([C@@H]1O)[C@@H](C/C2=N/NS(=O)(=O)c1ccc(C)cc1)[C@@]12[C@@H]4[C@@H]3C[C@@H]1[C@@](C)(CC[C@@H]2O)CN4CC` here?
A: > 10 nM

Q: And the inhibition (Mus musculus)?
A: 37.7%

Q: For `C=C1[C@H]2C[C@@]3([C@@H]1OC(C)=O)[C@@H](CC2=O)[C@@]12[C@@H]4[C@@H]3C[C@@H]1[C@@](C)(CC[C@@H]2O)CN4CC`, which IC50 [1] is on record?
A: 2.62 nM

Q: What about the inhibition (Mus musculus) of the same compound?
A: 48.6%

Q: For `C=C1[C@H]2C[C@@]3([C@@H]1OC(=O)c1ccccc1)[C@@H](CC2=O)[C@@]12[C@@H]4[C@@H]3C[C@@H]1[C@@](C)(CC[C@@H]2O)CN4CC`, which IC50 [1] is on record?
A: 4.5 nM

Q: What about the inhibition (Mus musculus) of the same compound?
A: 37.7%

Q: Which IC50 [1] does the source give for `C=C1[C@H]2C[C@@]3([C@@H]1O)[C@@H](CC2=O)[C@@]12[C@@H]4[C@@H]3C[C@@H]1[C@@](C)(CC[C@@H]2O)CN4CC` here?
A: 3.21 nM

Q: What about the inhibition (Mus musculus) of the same compound?
A: 62.8%
